Consider one compound from paper PMC11825259 (Heliyon, 2024).

Each structure is given as a SMILES string.

The Ki is a dissociation constant, usually derived from enzyme kinetics or from competition with a known ligand. Read a low Ki as a stronger hold on the target.

The experiment deals with urease (Canavalia ensiformis, UniProt P07374). Kind of experiment: In vitro kinetic assay. The class given is biochemical, jack bean. The essentials:
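Jack bean urease was run without and with several concentrations of the test compound, and the data were plotted as Lineweaver–Burk double-reciprocal plots. A secondary replot of Km against inhibitor concentration gave Ki. All data were in triplicate.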

Chain of urease (P07374 whole entry, looked up): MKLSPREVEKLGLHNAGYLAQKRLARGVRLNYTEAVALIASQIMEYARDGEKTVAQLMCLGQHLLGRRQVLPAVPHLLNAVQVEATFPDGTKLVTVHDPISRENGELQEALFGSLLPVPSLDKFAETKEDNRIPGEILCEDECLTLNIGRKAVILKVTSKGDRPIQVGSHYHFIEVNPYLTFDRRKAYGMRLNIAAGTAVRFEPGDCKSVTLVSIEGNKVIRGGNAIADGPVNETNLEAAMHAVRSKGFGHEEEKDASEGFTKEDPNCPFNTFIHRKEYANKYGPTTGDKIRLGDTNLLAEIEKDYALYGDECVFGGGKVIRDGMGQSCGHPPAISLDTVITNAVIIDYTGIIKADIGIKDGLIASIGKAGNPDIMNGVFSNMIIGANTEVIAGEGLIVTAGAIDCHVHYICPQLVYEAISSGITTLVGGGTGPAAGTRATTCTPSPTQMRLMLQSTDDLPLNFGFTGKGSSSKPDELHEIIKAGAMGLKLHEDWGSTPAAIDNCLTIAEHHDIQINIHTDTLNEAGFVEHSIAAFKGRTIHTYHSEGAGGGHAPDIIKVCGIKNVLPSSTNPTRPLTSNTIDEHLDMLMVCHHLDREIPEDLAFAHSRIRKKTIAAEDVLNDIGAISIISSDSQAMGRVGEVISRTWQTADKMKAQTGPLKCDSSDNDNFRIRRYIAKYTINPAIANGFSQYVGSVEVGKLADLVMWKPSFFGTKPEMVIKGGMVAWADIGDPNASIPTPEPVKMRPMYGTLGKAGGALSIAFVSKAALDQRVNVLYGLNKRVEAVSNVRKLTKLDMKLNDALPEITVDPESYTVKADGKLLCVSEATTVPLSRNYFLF

Compound `Cc1cc(OCC(=O)N/N=C/c2ccc(OCc3cn(Cc4ccccc4)nn3)cc2)c2c(C)cc(=O)oc2c1` [13a, (E)-N'-(4-((1-Benzyl-1H-1,2,3-triazol-4-yl)methoxy)benzylidene)-2-((4,7-dimethyl-2-oxo-2H-chromen-5-yl)oxy)acetohydrazide] gave an inhibition constant Ki of 1.99 µM. The “type of urease inhibition” value (Lineweaver-Burk plot) is recorded as “uncompetitive inhibitor”.
